What is called IC50 is the concentration that inhibits the measured activity by half. Higher therefore signals weaker potency in that assay. By inhibition in vivo is commonly meant the change of the read-out against control, counted positive when it falls.

IC50, Activity and inhibition in vivo data for three compounds are collected here from ChEMBL document CHEMBL1811834, “Synthesis and antimalarial activity of new heterocyclic hybrids based on chloroquine and thiazolidinone scaffolds” (Bioorg Med Chem, 2011).

In series [1] the test system is Plasmodium falciparum. The series can be described thus: Antimalarial activity against erythrocytic stage chloroquine-sensitive Plasmodium falciparum 3D7 after 48 hrs by fluorescence spectrophotometer. In kind it is functional, organism-based. To be noted: 3D7, 48 h.
Series [2] has as its system Plasmodium falciparum. The series can be described thus: Antimalarial activity against erythrocytic stage multidrug-resistant Plasmodium falciparum Dd2 after 48 hrs by fluorescence spectrophotometer. In kind it is functional, organism-based. Conditions: Dd2, 48 h.
Series [3] is described as follows: Inhibition of beta-hematine formation after 18 to 24 hrs by ferriprotoporphyrin 9 biomineralization inhibition test. In kind it is functional. Summed up:
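Haemin chloride (0.5 mg/mL, freshly dissolved in DMSO) was mixed with 10 mg/mL compound solution or solvent in 0.5 M sodium acetate pH 4.4 and incubated 18–24 h at 37 °C. IC₅₀ is the mean of two experiments in triplicate.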

Series [4] has as its system J774. In words: Cytotoxicity against mouse macrophage J774 cells at 23 uM after 24 hrs by MTT assay. In kind it is cell-based. To be noted: j774, 24 h. In general terms: Tetrazolium dyes change colour on reduction, which living cells bring about.
The test system of series [5] is HepG2. In words: Cytotoxicity against human HepG2 cells at 23 uM after 24 hrs by MTT assay. In kind it is cell-based. Conditions: hepg2, 24 h.
The test system of series [6] is J774. In words: Cytotoxicity against mouse macrophage J774 cells at 37 uM after 24 hrs by MTT assay. In kind it is cell-based. Conditions: j774, 24 h. An outline of the steps:
(§1)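 5 × 10⁴ cells/well were exposed to compound for 24 h. Medium was then removed and MTT (0.4 mg/mL in PBS) added for 1 h. Crystals were dissolved in DMSO and read at 595 nm. % toxicity = (OD control − OD compound)/OD control × 100.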

Series [7] relates to HepG2. The series can be described thus: Cytotoxicity against human HepG2 cells at 37 uM after 24 hrs by MTT assay. In kind it is cell-based. To be noted: hepg2, 24 h. An outline of the steps: as §1
Another series deals with Plasmodium berghei. In words: Antimalarial activity against Plasmodium berghei str. ANKA infected in NMRI mouse at 10 mg/kg/day, ip for three days measured on day 4 by Giemsa staining. In kind it is functional. To be noted: route intraperitoneal. Summed up:
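NMRI male mice (20 ± 2 g, groups of five) inoculated on day 0 with 2 × 10⁷ RBCs infected with P. berghei ANKA erythrocytic stages. Two hours later, i.p. dosing at 10 mg/kg/day in DMSO, continued days 1–3.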

The subject of series [8] is J774. The series can be described thus: Cytotoxicity against mouse macrophage J774 cells at 19 uM after 24 hrs by MTT assay. In kind it is cell-based. To be noted: j774, 24 h. An outline of the steps:
as §1

The subject of series [9] is HepG2. In words: Cytotoxicity against human HepG2 cells at 19 uM after 24 hrs by MTT assay. In kind it is cell-based. To be noted: hepg2, 24 h. An outline of the steps:
as §1

On to `O=C1CSC(c2ccc3c(c2)OCO3)N1CCNc1ccnc2cc(Cl)ccc12` (stereo not given), for which the values for the 50% inhibitory concentration (IC50) (with Plasmodium falciparum [1]; with Plasmodium falciparum [2]; in series [3]) were 510 nM, 750 nM and 58400 nM, respectively. The Activity in the series on J774 [4] was determined as 47.93%; with HepG2 [5], 25.53%.

As for `Clc1ccc2c(NCc3ccccc3)ccnc2c1`, the IC50 stood at 300 nM in the series with Plasmodium falciparum [1], 330 nM in the series with Plasmodium falciparum [2] and 46500 nM in series [3]. Moreover, the results for the Activity with J774 [6] and in the series on HepG2 [7] were 0% and 46.58%, respectively. In addition, the inhibition in vivo at 10 mg/kg/day with Plasmodium berghei turned out to be 25%.

As to `CCN(CC)CCCC(C)Nc1ccnc2cc(Cl)ccc12` (stereo not given) [CHLOROQUINE], 22300 nM corresponded to half-maximal inhibition in [3] (IC50). For the same compound, the Activity in the series with J774 [8] and in the series with HepG2 [9] was 0% in each case. Besides, the inhibition in vivo at 10 mg/kg/day in the series with Plasmodium berghei was 100%.
